An excerpt weighted towards active compounds, which were near 0.79% of everything screened.
mIAP activ: mouse IAP activation | muIAP, CDP-Star luminescence, 30 min; hits give high values; 1 = vehicle-only enzyme signal, 0 = enzyme-free wells | activation factor at 10 µM | actives 0.24% (n = 330,000);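 active = activation factor of at least 2 at 20 µM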
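Assay system: mouse IAP enzyme; reagent: chemiluminescent substrate CDP-Star; dosing: test compounds delivered from DMSO solution; schedule: 30 min at room temperature; measured by: luminescence from enzymatic CDP-Star hydrolysis; controls: DMSO-only wells and no-enzyme negative control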
hIAP activ: human IAP activation; P09923; purified human IAP, CDP-Star luminescence, 30 min; hits give high values; 1 = vehicle-only enzyme, 0 = enzyme-free background; activation factor at 10 µM; actives 0.16% (n = 330,000);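 active = activation factor of the enzyme at least 2-fold when tested at 20 µM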
Target sequence (P09923 whole entry, looked up): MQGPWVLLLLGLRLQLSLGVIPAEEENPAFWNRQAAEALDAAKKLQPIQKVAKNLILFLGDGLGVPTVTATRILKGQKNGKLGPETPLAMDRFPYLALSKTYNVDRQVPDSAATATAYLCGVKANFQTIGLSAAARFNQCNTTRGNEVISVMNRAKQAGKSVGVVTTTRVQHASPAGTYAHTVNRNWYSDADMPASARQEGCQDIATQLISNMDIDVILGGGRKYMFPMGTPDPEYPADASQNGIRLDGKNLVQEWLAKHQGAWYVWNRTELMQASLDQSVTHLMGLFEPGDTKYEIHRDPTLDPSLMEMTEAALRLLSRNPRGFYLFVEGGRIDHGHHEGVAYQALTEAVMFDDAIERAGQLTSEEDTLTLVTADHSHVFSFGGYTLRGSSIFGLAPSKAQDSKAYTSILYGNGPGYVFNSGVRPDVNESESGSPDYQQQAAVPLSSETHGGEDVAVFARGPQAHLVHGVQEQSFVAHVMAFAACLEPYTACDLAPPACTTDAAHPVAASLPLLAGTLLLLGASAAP
mIAP block: blocks mouse intestinal alkaline phosphatase | purified mouse IAP, CDP-Star luminescence, 30 min | actives 0.2% (n = 330,000) | inhibition, % at 10 µM;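 active = inhibition of at least 40% at 10 µM in the primary screen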
hIAP block: blocks human intestinal alkaline phosphatase; actives 0.12% (n = 330,000); purified IAP, CDP-Star luminescence, 30 min; P09923; inhibition, % at 10 µM;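 active = inhibition reaching a set limit with compound at 10 µM in the primary screen, cut at about 35% in these data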
bIAP act: increases bovine intestinal alkaline phosphatase activity; purified bovine IAP, CDP-star luminescence, 30 min; hits give high values; fold of DMSO-control signal, blank-subtracted; activation factor at 20 µM; actives 0.17% (n = 200,000);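 active = activation factor of 2 or more at 20 µM, a signal rise over negative controls twice the positive control's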
bIAP inhibitor: intestinal alkaline phosphatase (bovine) inhibition. AID 1019. purified bovine IAP, CDP-star luminescence, 30 min. inhibition, % at 20 µM. 190,000 tested, under 10 active;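 active = over 50% inhibition of intestinal alkaline phosphatase at 20 µM in the single-dose screen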
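test system = bovine IAP enzyme | medium = DEA buffer 100 mM, pH 9.8, with MgCl2 1.0 mM, ZnCl2 0.02 mM | detection = luminescence | dosing = single compound dose of 20 µM, 2% DMSO final | incubation = 30 min reaction at room temperature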
mIAP inh conf: mouse IAP inhibition confirmation; actives 4.7% (n = 11,000); purified mouse IAP, CDP-Star luminescence, 30 min; inhibition, % at 10 µM; shares compounds with mIAP block;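 active = inhibition of at least 40% at 10 µM in either of the two replicates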
Large screens that a line does not name were inactive (follow-up assays come after a bar, where shown).

O=C(NC1CCCCC1)Oc1cc2oc(=O)sc2cc1Br	mIAP block 60.4 (no result: bIAP act, bIAP inhibitor) | mIAP inh conf 80.6
CC(=O)Nc1ccc(C=NNc2ccc([N+](=O)[O-])cc2S(=O)(=O)Nc2ccccc2C(=O)O)cc1	none (no result: bIAP act, bIAP inhibitor)
COc1cc(OC)c(-c2c3cc(O)c(=O)cc-3oc3cc(O)c(O)cc23)cc1OC	mIAP block 44.3 | mIAP inh conf 59.4
COc1ccc(CCC(=O)Nc2ccc(S(=O)(=O)Nc3nccc(C)n3)cc2)cc1	none (no result: bIAP act, bIAP inhibitor)
O=C(NC(=S)NNC(=O)c1ccc(Cl)cc1Cl)c1cccnc1	none
O=C1/C(=C/c2ccco2)SC(=S)N1C1CCS(=O)(=O)C1 (stereo not drawn)	mIAP block 67.2 | mIAP inh conf 70.8
Cc1ccccc1NC(=O)COC(=O)C1CC2CCCC(C1)C2=O (stereo not drawn)	none (no result: bIAP act, bIAP inhibitor)
O=C1c2c(O)cc(O)cc2O[C@H](c2ccc(O)c(O)c2)[C@@H]1O	mIAP block 64 | mIAP inh conf 58
c1ccc(-c2cc3c(ccc4nonc43)nn2)cc1	none
COc1cccc(NC(=O)C2CCN(S(=O)(=O)c3ccc4c(c3)CC(C)N4C(C)=O)CC2)c1 (stereo not drawn)	none (no result: bIAP act, bIAP inhibitor)
CCC(C)c1ccccc1NC(=O)COC(=O)CCc1cc(OC)c(OC)c(OC)c1 (stereo not drawn)	none
COC(=O)c1ccc(O)c(Sc2cc(C(=O)OC)ccc2O)c1	none
COc1cccc(NC(=O)CN(C)S(=O)(=O)c2ccc3[nH]c(=O)oc3c2)c1	mIAP block 42 (no result: bIAP act, bIAP inhibitor) | mIAP inh conf 46
O=c1c(O)c(-c2ccc(O)c(O)c2)oc2cc(O)cc(O)c12	mIAP block 82.7 (no result: bIAP act, bIAP inhibitor) | mIAP inh conf 90.8
FC(F)(F)c1cccc(-n2cc(-c3ccccc3)[nH]c2=S)c1	none (no result: bIAP act, bIAP inhibitor)
COc1ccc(CN2CC[C@H]3C=CC[C@@H](C(=O)Nc4ccc(Cl)c(C(F)(F)F)c4)[C@H]3C2=O)cc1OC	mIAP activ 2.1 (no result: bIAP act, bIAP inhibitor) | mIAP inh conf inactive
Cc1ccc(NC(=S)NC(NC(=O)c2ccccc2)C(Cl)(Cl)Cl)c(C)c1 (stereo not drawn)	none
O=c1cc(-c2ccc(O)cc2)oc2c(O)c(O)c(O)c(O)c12	mIAP block 66 (no result: bIAP act, bIAP inhibitor) | mIAP inh conf 67
CC(C)c1ccc(NC(=O)NC2(C(=O)NCc3cccnc3)CCCCC2)cc1	none (no result: bIAP act, bIAP inhibitor)
Cc1ccc(C2C(C#N)=C(N)SC(N)=C2C#N)o1	mIAP block 44 | mIAP inh conf 45
O=Cc1cccc(OC(=O)/C=C/c2ccco2)c1	mIAP block 48.6 (no result: bIAP act, bIAP inhibitor) | mIAP inh conf 57.4
Cc1ccc(C)c(NC(=S)NCc2ccccc2)c1	none (no result: bIAP act, bIAP inhibitor)
O=C(CSc1ncccc1-c1nc2ccccc2[nH]1)N1CCCCC1	none
S=c1[nH]nc(COc2ccccc2)n1/N=C/C=C/c1ccco1	mIAP block 50.8 (no result: bIAP act, bIAP inhibitor) | mIAP inh conf 57.9
COCCn1nnnc1C(c1cc2cc(C)ccc2[nH]c1=O)N1CCCCCC1 (stereo not drawn)	mIAP block 67.1 | mIAP inh conf 70.4
Cc1ccc(NC(=O)CCC(=O)c2ccc(F)cc2)cc1Cl	none
N#Cc1c2c(c(NCc3ccco3)n3c1nc1ccccc13)CCC2	mIAP block 50.5 | mIAP inh conf 57.4
O=c1[nH]c(/C=C/c2ccc([N+](=O)[O-])cc2)c([N+](=O)[O-])c(=O)[nH]1	none (no result: bIAP act, bIAP inhibitor)
O=C(N/N=C/c1cc(Cl)cc([N+](=O)[O-])c1O)c1ccccc1NS(=O)(=O)c1cccs1	mIAP block 41.4 (no result: bIAP act, bIAP inhibitor) | mIAP inh conf 43.6
COc1ccc(OC)c(NC(=O)CCNS(=O)(=O)c2ccc3[nH]c(=O)oc3c2)c1	mIAP block 47 (no result: bIAP act, bIAP inhibitor) | mIAP inh conf 62
CCN(C(=O)C(C)N1C(=O)/C(=C/c2ccco2)SC1=S)C1CCS(=O)(=O)C1 (stereo not drawn)	mIAP block 50.9 (no result: bIAP act, bIAP inhibitor) | mIAP inh conf 69.8
CSc1cccc(NC(=O)Nc2ccccc2)c1	mIAP activ 2.8 | mIAP inh conf inactive
Cc1nonc1C(=O)N/N=C/c1ccc(O)c(O)c1	mIAP block 42 | mIAP inh conf 41
Cc1ccc(C(=O)CSc2nc(C)cc(=O)[nH]2)cc1	none
O=C(CN1C(=O)NC2(CCOc3ccccc32)C1=O)Nc1cccc(Cl)c1 (stereo not drawn)	none
O=C(Nc1cccc(Cl)c1)Nc1nc(-c2ccccc2)cs1	mIAP activ 2.8 (no result: bIAP inhibitor) | mIAP inh conf inactive
CC(C)(CO)NCc1ccc(Br)cc1	none
Cc1ccc(SCc2c(C(=O)N/N=C/c3ccc4c(c3)OCO4)nnn2-c2nonc2N)cc1	none (no result: bIAP act, bIAP inhibitor)
CCN1C(=O)/C(=C2\SC(=S)N(NC(=O)c3cccnc3)C2=O)c2ccccc21	mIAP block 48.6 (no result: bIAP act, bIAP inhibitor) | mIAP inh conf 64.1
O=C(COC(=O)c1ccccc1)Nc1ncc([N+](=O)[O-])s1	mIAP block 67.4 (no result: bIAP act, bIAP inhibitor) | mIAP inh conf 72.2
O=c1oc2cc([N+](=O)[O-])ccc2nc1/C=C(O)/C=C/c1ccccc1	mIAP block 69.4 (no result: bIAP act, bIAP inhibitor) | mIAP inh conf 76.3
O=C(Nc1ccccc1)C1CCCN1C(=O)Nc1ccccc1[N+](=O)[O-] (stereo not drawn)	none
COc1cc(NC(=O)c2n[nH]c(=O)c3ccccc23)cc(OC)c1	none (no result: bIAP act, bIAP inhibitor)
COc1ccc(N=C2SC(C(N)=O)CC(=O)N2CCc2ccc(OC)c(OC)c2)cc1 (stereo not drawn)	mIAP block 44.4 | mIAP inh conf 49.8
Cc1ccc(NC(=S)NC(NC(=O)c2ccco2)C(Cl)(Cl)Cl)cc1 (stereo not drawn)	none
COc1ccc(C2(c3ccc(OC)cc3)NC(=O)N(Cn3nnc4ccccc4c3=O)C2=O)cc1	none
CC(C)(Oc1ccc(-c2ccco2)cc1)C(=O)O	none
Cc1c(NC(=O)/C(C#N)=C/c2ccc(-c3cc(Cl)ccc3Cl)o2)c(=O)n(-c2ccccc2)n1C	none
COc1cc(NS(=O)(=O)c2ccc(NC(=S)NC(=O)/C=C/c3ccc(F)cc3)cc2)ncn1	none (no result: bIAP act, bIAP inhibitor)
c1ccc(-c2nnc(-c3ccccc3)o2)cc1	none
COc1cccc(CNC(=O)CCNS(=O)(=O)c2ccc3[nH]c(=O)oc3c2)c1	mIAP block 49 (no result: bIAP act, bIAP inhibitor) | mIAP inh conf 77
COc1cccc(NC(=O)NC2CCCCCCC2)c1	mIAP activ 2.05 (no result: bIAP act, bIAP inhibitor) | mIAP inh conf inactive
COc1cc(C2c3c(-c4cc(Cl)c(C)cc4O)n[nH]c3C(=O)N2Cc2cccnc2)ccc1O (stereo not drawn)	none
CCn1c(C)nc2cc(C(=O)NNC(=S)Nc3ccc(Cl)cc3)ccc21	none (no result: bIAP act, bIAP inhibitor)

Screens as filed in PubChem.
